In the library only some 2.3% were active in any assay of this set; here they are far more common.
OXTR potentiate: potentiates the human oxytocin receptor response. 320,000 tested, 0.061% active. CHO-OTR cells, Fluo-8 calcium fluorescence, potentiator mode; 0% = oxytocin EC15, 100% = EC100. activation, % at 3 µM;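 active = activation above that plate's cutoff, the mean activation of tested compounds plus 3 SD, cut at about 6.6% in these data, passing the limit was not always enough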;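 also: 100% uses oxytocin at 75 nM as the full agonist control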
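Measured by – Fluo-8 calcium dye fluorescence · Test system – human OTR in CHO cells · Dosing – one concentration, 3.0 µM compound · Controls – EC15 oxytocin alone as 0%, 75 nM oxytocin as 100% · Evaluation – normalized max/min fluorescence ratio, % activation · Timing – 6 min pre-incubation, 100 s read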
V1aR counter: V1a receptor agonism, counter-screen for OXTR agonists. P37288. CHO-V1R cells, Fluo-8 calcium fluorescence, agonist mode; 0% DMSO, 100% 3 nM vasopressin. activation, % at 3 µM. 320,000 tested, 0.25% active;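 active = activation above the mean activation of all tested compounds plus 3 SD, per screening run, cut at about 20% in these data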;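 also: signal is peak over basal fluorescence ratio across a 100 second FLIPR read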
TAAR1 antag: human TAAR1 antagonism; CHO RD-HGA16 TAAR1, Fluo-8 calcium fluorescence, antagonist; 360,000 tested, 1.5% active; AID 624466; inhibition, % at 3 µM; Q96RJ0;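 active = inhibition above a per-plate cutoff, the mean inhibition of test compounds on that plate plus 3 SD, cut at about 49% in these data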;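 also: 0% = DMSO plus EC80 beta-PEA response and 100% = DMSO alone without agonist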
Target sequence (Q96RJ0 whole entry, looked up): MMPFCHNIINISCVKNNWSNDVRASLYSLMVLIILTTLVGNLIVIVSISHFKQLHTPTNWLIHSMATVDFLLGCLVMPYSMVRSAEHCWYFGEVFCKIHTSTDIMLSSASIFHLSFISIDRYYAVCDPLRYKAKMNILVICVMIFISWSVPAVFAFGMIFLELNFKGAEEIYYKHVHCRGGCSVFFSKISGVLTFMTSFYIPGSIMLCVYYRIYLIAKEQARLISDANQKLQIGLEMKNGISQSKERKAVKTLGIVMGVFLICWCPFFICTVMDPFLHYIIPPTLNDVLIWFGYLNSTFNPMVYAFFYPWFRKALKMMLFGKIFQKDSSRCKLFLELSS
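Test system: hTAAR1-expressing CHO RD-HGA16 cells, Gα16-coupled; Probe or stimulus: EC80 β-phenethylamine stimulus; Compound dosing: single nominal final test compound concentration of 3 µM; Timing: 140 s kinetic read after compound, 140 s after agonist; Signal: Fluo-8 calcium-sensitive fluorescence; Measure: % inhibition of agonist calcium response; Controls: DMSO and EC80 PEA controls.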
OXTR agonist: human OXTR agonism | activation, % at 3 µM | 320,000 tested, 0.32% active | CHO-OTR cells, Fluo-8 calcium fluorescence; normalized: DMSO 0%, oxytocin 100% | P30559;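 active = activation above the mean of all tested compounds plus 3 SD, cutoff set per screening run, cut at about 20% in these data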;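 also: peak over basal fluorescence ratio from a 100 s FLIPR kinetic read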
TAAR1 ag: human TAAR1 agonism. CHO RD-HGA16 TAAR1, Fluo-8 calcium fluorescence; vehicle wells 0%, saturating PEA agonist 100%. activation, % at 3 µM. 360,000 tested, 0.99% active;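 active = activation above the mean activation of all test compounds in the run plus 3 SD, cut at about 38% in these data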
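Test system: RD-HGA16 (CHO) cells co-expressing Gα16 and hTAAR1; dosing: one-point dosing at 3 µM (nominal); timing: 17-24 h seeding, 75 min 37 °C dye, 30 min RT; signal: kinetic Fluo-8 calcium fluorescence; read-out basis: % activation relative to PEA EC100 response; controls: DMSO and PEA EC100; replicates: n 1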
* hit, by the source's call; / = not tested or not shown.

SMILES | OXTR potentiate | V1aR counter | TAAR1 antag | OXTR agonist | TAAR1 ag
O=C(N[C@@H](Cc1cccnc1)C(=O)N1CCC[C@H]1C(=O)NCCc1ccccc1Cl)c1ccco1 | / | / | 12 | / | 30
O=C(c1cc(-c2cccs2)nc2ccccc12)N1CCN(c2ccccc2O)CC1 | -29 | 2 | 58* | 5 | 26
CCCN(CC(=O)Nc1ccccc1OC)C(=O)c1ccc2[nH]c3c(c2c1)CC(C)CC3 (centres undefined) | -6 | 2 | 51* | 0 | 15
CCOC(=O)COc1ccccc1/C=N\NC(=O)c1cc2c(ccc3ccccc32)o1 | / | / | 49* | / | 4
O=C(c1[nH]nc2c1CCc1ccccc1-2)N1CCN(Cc2ccc3c(c2)OCO3)CC1 | -15 | 9 | / | 9 | /
COc1ccc2sc(N(CCCN(C)C)C(=O)c3ccc(S(=O)(=O)N(C)Cc4ccccc4)cc3)nc2c1 | -5 | 1 | 35 | 6 | 43*
Oc1ccc(C(c2nnnn2C2CCCC2)N2CCc3ccccc3C2)cc1 (centres undefined) | -13 | 0 | 84* | -1 | 82*
Cc1noc(C)c1C(=O)N1CCN(c2ccccc2O)CC1 | -3 | 0 | -27 | 1 | 12
Cc1cccc(NC2=C(NCCO)C(=O)c3ccccc3C2=O)c1 | -1 | -1 | -3 | -2 | 1
CCOC(=O)C1=CNS(=O)(=O)NC1c1ccc2ccccc2c1 (centres undefined) | / | / | 6 | / | 1
CCCOC(=O)C1NC(=O)N2C(C(=O)OCCC)C(C)(C)S[C@H]12 (some centres undefined) | 6 | 2 | 4 | 0 | 8
Cc1csc(NC(=O)c2c(-c3ccccc3)noc2C)n1 | -4 | 0 | -7 | 0 | -1
O=C(COC(=O)c1cc(=O)[nH]c2ccccc12)Nc1nc(-c2ccccc2)cs1 | 11 | 2 | 50* | 0 | 7
O=C(OCn1ncc(Cl)c(Cl)c1=O)c1ccc(F)cc1 | -2 | -1 | / | -3 | /
CC(CC(=O)N1CCN(c2ccccc2)CC1)S(=O)(=O)c1ccc2c(c1)NC(=O)CO2 (centres undefined) | -10 | 14 | 53* | 11 | 17
CCN(CC)c1ccc(-c2c(C#N)c(N)nc(OC)c2C#N)cc1 | -10 | 4 | 57* | 5 | 33
C#C[C@]1(O)CC[C@H]2[C@@H]3CCC4=Cc5oncc5C[C@]4(C)[C@H]3CC[C@@]21C | -9 | 2 | 71* | 2 | 38*
O=C(N/N=C/c1c(O)ccc2ccccc12)c1ccc(Br)o1 | -17 | 22* | -2 | 20* | 9
CCN(C(=O)COC(=O)C1=COCCO1)c1c(N)n(Cc2ccccc2)c(=O)[nH]c1=O | / | / | -27 | / | 0
CCOc1ccc(CCNC(=O)CN(C)S(=O)(=O)c2ccc3c(c2)CCC(=O)N3)cc1OCC | 1 | 0 | 15 | 0 | 8
O=Cc1ccc2c(c1)CCN2Cc1ccccc1 | -6 | 0 | -6 | -1 | -2
O=C(/C=C\c1cn(-c2ccccc2)nc1-c1ccccc1)Nc1nccs1 | -6 | 4 | 51* | 4 | 2
CC(=O)Oc1ccc(C(=O)Cc2ccc3ccccc3n2)c(O)c1C | 2 | 3 | -13 | 2 | 3
CC(=O)Nc1nn(C)c2nc3ccc(C)cc3cc12 | 1 | 0 | 6 | -1 | 2
O=C(Nc1nc(-c2cccs2)cs1)c1ccc(S(=O)(=O)N2CCCC2)cc1 | -10 | 6 | 29 | 2 | 5
SMILES | OXTR potentiate | V1aR counter | TAAR1 antag | OXTR agonist | TAAR1 ag
C=CCc1cccc2cc(C(=O)N(CC)CC)c(=O)oc12 | -3 | 1 | 106* | -1 | 2
CCOc1ccc(C(=O)Cc2cc(OC)c(OC)cc2[N+](=O)[O-])cc1 | -5 | 0 | 63* | 1 | 42*
O=C(Nc1ccccc1C(F)(F)F)c1cc2ccccc2o1 | -8 | -1 | 0 | -2 | -2
Nc1ccc2c3c(cccc13)CC2 | -8 | 46* | 32 | 46* | 18
Cc1nnc(NC(=O)CSc2ncnc3c2cnn3-c2ccccc2C)s1 | 0 | 0 | 2 | 1 | 2
COc1ccc(/C=C2\CCc3ccccc3C2=O)cc1CN1CCOCC1 | -10 | 0 | -14 | -2 | 0
CCCCN(C(=O)c1ccc(N(C)S(=O)(=O)c2ccc(C)cc2)cc1)c1c(N)n(CCCC)c(=O)[nH]c1=O | -9 | 1 | -2 | 0 | -1
COc1ccc([C@H]2CC(=O)C=C(c3cccc4c3sc3ccccc34)C2)cc1OC | -5 | 1 | 3 | 2 | 4
CCOCCn1c(SC(C)C(C)=O)nc2c1c(=O)[nH]c(=O)n2C (centres undefined) | -10 | 0 | 10 | 1 | 1
Cc1ccc(NC(=O)NCC2CCN(Cc3cccc(Cl)c3)CC2)cc1Cl | -13 | 2 | 20 | 13 | 42*
O=C(N/N=C/c1ccncc1)c1cccc(NC(=O)c2ccccc2Cl)c1 | -14 | 1 | 50* | 1 | 16
COc1cccc(N(C(=O)c2snc(C(N)=O)c2N)C(C(=O)NCC2CCCO2)c2ccc(F)cc2)c1 (centres undefined) | -10 | 1 | 10 | 2 | 3
COc1ccc(/C=N/Nc2ccc([N+](=O)[O-])cc2)cc1O | -16 | 2 | 23 | 3 | 40*
Cc1cc(C(=O)COC(=O)c2ccc(Cl)c(S(N)(=O)=O)c2)c(C)n1C1CC1 | -5 | 1 | 49* | 2 | 10
CCN(CC(=O)Nc1ccccc1OC)C(=O)c1ccc2[nH]c3c(c2c1)CC(C)CC3 (centres undefined) | -11 | 8 | 56* | 6 | 24
Cc1noc(C)c1C(=O)Nc1ccc2ccccc2c1 | -4 | 2 | -12 | 0 | 0
O=C(c1n[nH]c2ccccc12)N1CCN(S(=O)(=O)c2ccccc2)CC1 | -8 | 3 | 11 | 1 | 4
O=C(O)CCCCCN1C(=O)/C(=C\c2ccc(-c3ccc(Cl)cc3)o2)SC1=S | -15 | 0 | 9 | 2 | 1
CC1(C)CC(=O)C2=C(C1)Nc1ccccc1NC2c1cccc(F)c1 (centres undefined) | / | / | 4 | / | 1
CCn1c(=O)c(C(=O)Nc2nc3ccccc3[nH]2)c(O)c2ccccc21 | -10 | 1 | 93* | 17 | 15
O=C(Cc1ccc(Br)cc1)Nc1ccc(S(=O)(=O)N2CCCC2)cc1 | -6 | 8 | 6 | 8 | 38*
O=C(C1CCCN(S(=O)(=O)c2cccc3nsnc23)C1)N1CCCCCC1 (centres undefined) | -12 | 0 | 18 | 0 | 0
CC(=O)Nc1cccc(NC(=O)c2ccc3c(c2)CCN3S(=O)(=O)c2ccccc2)c1 | -3 | 8 | 50* | 2 | 5
CC(C)(C)c1ccc(COC(=O)Nc2ccc(F)cc2)cc1 | -3 | 0 | 20 | -2 | -1

From PubChem BioAssay
